Cneo AK release – causes C. neoformans cell lysis | adenylate kinase release luminescence, 4 h; normalised: neutral wells 0, clomiphene wells 100 | lysis activity, % at 15 µM | hit rate 0.2% among 360,000 | AID 651654;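 active = mean lysis activity across replicates of at least 80%, whatever share of replicates individually reach that level; inactive = mean lysis activity below 80%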
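Test system: log-phase Cryptococcus neoformans yeast cells; Quantity: yeast cell density of 5 × 10^6 cells/mL; Buffer or medium: YPD; Doses: single compound concentration per well; Timing: 4 h at 37 °C static, read 1 h later; Measured by: AK luminescence; Read-out basis: lysis from increased AK signal; Control set: Clomiphene as positive control.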
dFosB activator – enhances mouse delta FosB homodimer DNA binding | activation, % at 25 µM | purified delta FosB, TAMRA-CDK5 oligo fluorescence polarization; percent of positive-control signal above neutral wells | AID 493131 | P13346 | hit rate 0.99% among 340,000;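 active = mean activation above about 17%, with every replicate also reaching it, limit read from the data, passing the limit was not always enough; inconclusive = only one of the two conditions met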
Target sequence (P13346 whole entry, looked up): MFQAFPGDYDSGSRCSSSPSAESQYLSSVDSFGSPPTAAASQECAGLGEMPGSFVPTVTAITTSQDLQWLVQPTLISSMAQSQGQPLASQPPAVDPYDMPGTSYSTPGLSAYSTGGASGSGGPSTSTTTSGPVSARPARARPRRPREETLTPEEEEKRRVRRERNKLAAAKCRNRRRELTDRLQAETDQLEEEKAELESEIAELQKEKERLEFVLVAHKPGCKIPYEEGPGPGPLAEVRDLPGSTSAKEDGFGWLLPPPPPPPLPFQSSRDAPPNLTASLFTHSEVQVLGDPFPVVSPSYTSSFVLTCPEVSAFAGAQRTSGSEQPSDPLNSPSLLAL
GSIS activator – primary screen for activators of insulin secretion dependent on glucose, INS-1E cells, GLuc reporter luminescence. INS-1E GLuc reporter insulin secretion, 2-3 h. activation, % at 16.6 µM. hit rate 0.61% among 370,000. AID 743287;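 active = lowest replicate activation of at least 40%, so every replicate reaches that level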;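 note: 0% = median of neutral control wells and 100% = median of IBMX positive control wells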
miR-122 sensor – inhibitors of miR-122 in Huh7 cells; hit rate 0.3% among 340,000; activation (reporter increase), % at 12.5 µM; Huh7 miR-122 Renilla luciferase sensor, 48 h; neutral wells = 0, positive control = 100;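 active = mean replicate activation score at least 90 and every replicate individually at or above 90; inconclusive = only one of the two criteria met; inactive = neither criterion met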;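 note: higher luciferase means less miR-122 activity so hits act as miR-122 inhibitors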
HIV Env fusion – HIV envelope-mediated fusion inhibition | HeLa-JRFL Env/CEM21 cell fusion, luciferase | inhibition, % at 12.3 µM | hit rate 1.1% among 360,000 | AID 651610;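 active = mean replicate inhibition score of at least 50 and every replicate individually at or above 50; inconclusive = only one of the two criteria met; inactive = mean below 50 and not all replicates reaching 50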;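 note: 0% = plate neutral controls and 100% = maraviroc near 300 nM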
Rtt109 Vps75 – inhibitors of Candida albicans Rtt109/Vps75 histone acetyltransferase. Q5AAJ8. purified Rtt109/Vps75, ThioGlo CoA-SH fluorescence, 4 h. inhibition, % at 34.9 µM. hit rate 0.16% among 330,000. AID 540336;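 active = inhibition of at least 50% in every replicate; inconclusive = best replicate reaches 50% inhibition but some replicates fall short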
An asterisk follows results filed as active; [ ] = another dose, or the depositor's remark. Rows were chosen to be rich in hits. Some 2.4% of all compounds tested hit in one or more screens of this group.

Screening CCOC(=O)c1ccc(Nc2nc(N)c3cc(OC)c(OC)cc3n2)cc1 returned Cneo AK release -8, dFosB activator 37* and miR-122 sensor -1.
`C#CCn1c(S(=O)(=O)Cc2ccc(F)cc2)nc(-c2ccccc2)c1-c1ccccc1` gave Cneo AK release 4, dFosB activator -3, GSIS activator -26, miR-122 sensor 1, HIV Env fusion 66* and Rtt109 Vps75 4.
`C[C@@H](NC(=O)C[C@H]1C=C[C@H](NC(=O)C2CCC2)[C@@H](CO)O1)c1ccccc1` gave Cneo AK release 55, GSIS activator 12 and HIV Env fusion -6[16.7 µM].
For CCn1c(Oc2ccccc2)nc2c1c(=O)n(C)c(=O)n2C the results were Cneo AK release 5, dFosB activator -2, GSIS activator 5, miR-122 sensor -5, HIV Env fusion 32 and Rtt109 Vps75 2.
For Cc1ccc(S(=O)(=O)N(C)C[C@@H]2Oc3cc(C4=CCCC4)ccc3S(=O)(=O)N([C@@H](C)CO)C[C@H]2C)cc1 the results were Cneo AK release -2, GSIS activator 9, miR-122 sensor -23[16.7 µM] and HIV Env fusion 58*[16.7 µM].
For CCN(CC)c1ccc(/C=N/N2C(C)CCCC2C)c(O)c1 (stereo not given) the results were Cneo AK release 0, dFosB activator 2, GSIS activator 4, miR-122 sensor -3, HIV Env fusion 73* and Rtt109 Vps75 1.
`C[C@@H]1CCCCO[C@H](CN(C)Cc2ccc(C(F)(F)F)cc2)[C@H](C)CN([C@@H](C)CO)C(=O)c2cc(NC(=O)Nc3ccc4c(c3)OCO4)ccc2O1` gave Cneo AK release -1, GSIS activator -7, miR-122 sensor -1[16.7 µM] and HIV Env fusion 26[16.7 µM].
`COc1ccccc1NC(=O)N(C)C[C@@H]1OCc2ccccc2-c2c(n(C)c3ccccc23)C(=O)N([C@H](C)CO)C[C@@H]1C` gave Cneo AK release 3, GSIS activator -10, miR-122 sensor -3 and HIV Env fusion 67*.
Screening CCC(=O)Nc1ccc(NC(=S)NC(=O)c2oc3ccccc3c2C)cc1 returned Cneo AK release -5, dFosB activator -12, GSIS activator 60*, miR-122 sensor -12 and Rtt109 Vps75 0.
Screening CN(C)C(=O)c1cccc(-c2ccc(C3[C@@H]4CN(Cc5nccs5)C[C@H]3N4)cc2)c1 (stereo not given in full) returned GSIS activator 9.
Screening O=[N+]([O-])c1cccc(Oc2ncccc2[N+](=O)[O-])c1 returned Cneo AK release 2, dFosB activator 2, GSIS activator 78*, miR-122 sensor -3 and Rtt109 Vps75 -19.
For CCCCCCCCN1[C@@H](CC(C)=O)c2cc(C(F)(F)F)ccc2S1(=O)=O the results were Cneo AK release -1, dFosB activator 0, GSIS activator -41, miR-122 sensor 15, HIV Env fusion 61* and Rtt109 Vps75 -2.
`COc1ccc(-c2cc(=O)oc3cc(O)ccc23)cc1` gave dFosB activator -8, GSIS activator 56, HIV Env fusion 36 and Rtt109 Vps75 1.
COCC(=O)Nc1ccc2c(c1)OC[C@H](C)N(Cc1ccccc1F)C[C@H](C)[C@H](OC)CN(C)C2=O was read as GSIS activator -7.
For COc1ccc2c3c([nH]c2c1)[C@H](CO)N(C(=O)c1cccnc1)CC31CN(C(=O)NC(C)C)C1 the results were GSIS activator 11 and HIV Env fusion -29[16.7 µM].
CO[C@H]1CN(C)C(=O)c2ccc(NC(=O)C3CC3)cc2OC[C@H](C)N(Cc2ccccc2)C[C@@H]1C was read as GSIS activator -26.
Screening Cc1cc(C)n2nc(NCc3cccc(Br)c3)nc2n1 returned Cneo AK release -1, dFosB activator -4, miR-122 sensor 12, HIV Env fusion 106* and Rtt109 Vps75 1.
O=C(CCN1C(=O)/C(=C\c2ccccc2F)SC1=S)N1CCOCC1 was read as Cneo AK release -4, GSIS activator 42*, miR-122 sensor -2 and HIV Env fusion 30.
For C[C@@H]1CN([C@H](C)CO)C(=O)c2cc(C#CC3(O)CCCC3)cnc2O[C@@H]1CN(C)C(=O)C1CCOCC1 the results were Cneo AK release -7, GSIS activator 17 and miR-122 sensor -2[16.7 µM].
O=C(C[C@H]1C=C[C@@H](NC(=O)c2cccc(F)c2)[C@@H](CO)O1)NCc1ccc(Oc2ccccc2)cc1 was read as Cneo AK release 1, GSIS activator -14 and HIV Env fusion 80*[16.7 µM].
Screening C[C@H](CO)N1C[C@H](C)[C@@H](CN(C)C(=O)Nc2ccc(F)cc2)OCCCC[C@H](C)Oc2ccc(NC(=O)Nc3ccc(F)cc3)cc2C1=O returned Cneo AK release -3, GSIS activator 13, miR-122 sensor -2[16.7 µM] and HIV Env fusion -9[16.7 µM].
`COc1cc(-c2cc(C(=O)Nc3ccccc3N3CCOCC3)c3ccccc3n2)cc(OC)c1OC` gave dFosB activator -6, GSIS activator 3, HIV Env fusion 34 and Rtt109 Vps75 -5.
COC(=O)CSc1nnc(-c2sc3ccccc3c2Cl)o1 was read as Cneo AK release -5, dFosB activator -6, miR-122 sensor -2 and Rtt109 Vps75 1.
For COc1ccc(S(=O)(=O)N(C)C[C@H]2Oc3ccc(NC(=O)C4CC4)cc3CC(=O)N([C@H](C)CO)C[C@H]2C)cc1 the results were Cneo AK release 0, GSIS activator 13, miR-122 sensor -1[16.7 µM] and HIV Env fusion 25[16.7 µM].
Screening O=C(C[C@H]1CC[C@H]2[C@@H](COC[C@H](O)CN2C(=O)Nc2ccc(Cl)cc2)O1)NCCc1ccncc1 returned Cneo AK release 2, GSIS activator -18, miR-122 sensor -10[16.7 µM] and HIV Env fusion 18[16.7 µM].
CCN(CC)c1c(-c2ccccc2)c2cc(C)ccc2[nH]c1=O was read as Cneo AK release 0, dFosB activator -2, GSIS activator 9, miR-122 sensor 7, HIV Env fusion 68* and Rtt109 Vps75 1.
For Cc1c(C)n(CCN(C)C)c2ccc(C(=O)OCCN(C)C)cc12 the results were Cneo AK release 1, dFosB activator 20*, GSIS activator 6, miR-122 sensor -5 and Rtt109 Vps75 10.

High-throughput results deposited in PubChem BioAssay by Broad Institute.
